Assay outcomes deposited in PubChem BioAssay by several laboratories.
Sampled rows, rich in hits. Any-hit rate of the full collection: about 4.2%.
HDAC3 inhib: HDAC3 deacetylase inhibitors, primary screen, biochemical, fluorescence, cell-free homogeneous; AID 2718, 2010; 0.15% of 320,000 active; inhibition, % at 8.3 µM; recombinant HDAC3, fluorogenic peptide/trypsin coupled; in the data active means inhibition above about 26%, passing the limit was not always enough
AHR act: AHR activators, primary screen, cell-based, luminescence, luciferase reporter, human | Aryl hydrocarbon receptor (Homo sapiens), P35869 | AHR-responsive luciferase reporter cells | activation, % at 5 µM | 2.5% of 320,000 active | AID 2796, 2010; in the data active means activation above about 47%
Target sequence (P35869 whole entry, looked up): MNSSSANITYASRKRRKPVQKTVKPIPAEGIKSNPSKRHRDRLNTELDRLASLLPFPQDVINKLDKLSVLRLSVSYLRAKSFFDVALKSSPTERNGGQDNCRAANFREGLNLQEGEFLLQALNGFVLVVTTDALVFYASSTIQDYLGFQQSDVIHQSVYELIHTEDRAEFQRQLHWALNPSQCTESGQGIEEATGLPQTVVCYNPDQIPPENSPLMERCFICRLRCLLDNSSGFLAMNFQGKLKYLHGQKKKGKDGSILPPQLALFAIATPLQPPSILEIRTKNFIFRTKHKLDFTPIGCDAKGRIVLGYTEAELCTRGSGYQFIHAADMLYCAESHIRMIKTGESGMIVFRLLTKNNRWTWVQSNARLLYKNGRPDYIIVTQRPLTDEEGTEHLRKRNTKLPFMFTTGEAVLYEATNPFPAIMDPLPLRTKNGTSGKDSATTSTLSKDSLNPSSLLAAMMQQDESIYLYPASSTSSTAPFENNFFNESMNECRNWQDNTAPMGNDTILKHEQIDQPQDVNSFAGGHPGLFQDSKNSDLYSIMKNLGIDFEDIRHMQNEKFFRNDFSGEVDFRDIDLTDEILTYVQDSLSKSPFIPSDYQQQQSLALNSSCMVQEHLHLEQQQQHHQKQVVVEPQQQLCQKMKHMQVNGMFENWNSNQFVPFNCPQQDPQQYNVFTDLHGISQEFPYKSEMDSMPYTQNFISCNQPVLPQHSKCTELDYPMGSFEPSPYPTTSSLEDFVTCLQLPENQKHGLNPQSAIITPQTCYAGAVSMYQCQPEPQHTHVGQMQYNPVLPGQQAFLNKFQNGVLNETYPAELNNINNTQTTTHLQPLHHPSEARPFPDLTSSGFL
CTSL1 counter: Fasciola hepatica cathepsin L1 inhibitors, primary screen, counter-screen for PFM18AAP inhibitor project, biochemical, QFRET, fluorogenic peptide substrate; AID 1906, 2009; recombinant F. hepatica cathepsin L1, Z-Leu-Arg-MCA fluorescence; 0.49% of 300,000 active; inhibition, % at 5.96 µM;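 active means inhibition above the mean of all tested compounds plus 3 SD, set per screening campaign, cut at about 17% in these data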
SENP1 inh: human SENP1 catalytic domain inhibitors, primary screen, biochemical, FRET, uHTS. recombinant SENP1 catalytic domain, CyPet-SUMO1-YPet FRET cleavage. Sentrin-specific protease 1 (Homo sapiens), Q9P0U3. 0.21% of 360,000 active. inhibition, % at 10 µM;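 active means inhibition at least 30% at 10 µM, raw YFP signal under a set limit, fluorescence ratio 0.5 to 1.5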
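system = hSENP1 catalytic domain, recombinant | reagent = SFCypet-SUMO1-SFYpet substrate at 25 nM | doses = one dose per compound, 10 µM, 0.5% DMSO | incubation = enzyme reaction for 50 min at room temperature, dark | measured by = FRET, CFP and YFP emission | controls = no-enzyme low, enzyme-DMSO high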
M18AAP inhibitor: PfM18AAP inhibitors, malaria aminopeptidase, primary screen, biochemical, QFRET, recombinant enzyme; M18 aspartyl aminopeptidase (Plasmodium falciparum 3D7); H-Glu-NHMec fluorogenic cleavage; inhibition, % at 7.35 µM; 1.2% of 290,000 active; AID 1822, 2009;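 active means inhibition above the campaign mean inhibition over all tested compounds plus 3 SD, cut at about 28% in these data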
FXN GAA850 act: FXN promoter activators, primary screen, cell-based, luciferase luminescence, HEK293 lucGAA850; HEK293 lucGAA850 FXN promoter luciferase reporter, 24 h; percent of 10 µM SAHA response; activation, % at 6 µM; 0.56% of 360,000 active;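 active means activation above the average of all compounds screened plus 3 SD, cutoff fixed separately per campaign, cut at about 7.5% in these data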
Each line names hits and unclear results; the compound was inactive in the other large screens.

CC(C)c1ccc(NC(=O)c2ccc(NS(C)(=O)=O)cc2)cc1	none
CC(NC(=O)COC(=O)c1ccc([N+](=O)[O-])s1)c1ccccc1 (centres undefined)	CTSL1 counter 33.0
COc1cc(Br)cc(/C=C/c2ccc3cccc(O)c3n2)c1OC	none
CSc1nc(N(C)CCO)c2sc3nc(-c4ccco4)c4c(c3c2n1)CCC4	CTSL1 counter 22
CCOc1ccccc1NC(=O)COC(=O)C1COc2ccccc2O1 (centres undefined)	none (no result: HDAC3 inhib, AHR act, CTSL1 counter, M18AAP inhibitor)
Cn1nc(N2CCN(S(=O)(=O)c3ccccc3)CC2)c(=O)n(C)c1=O	none (no result: CTSL1 counter, M18AAP inhibitor)
CCC(C)c1ccccc1NC(=O)c1cc2cccc([N+](=O)[O-])c2[nH]1 (centres undefined)	AHR act 55
CCCCCCCCC(NC(=O)c1ccc(C#N)cc1)C(=O)NCCC (centres undefined)	none (no result: CTSL1 counter, M18AAP inhibitor)
O=C(COc1ccc2c(c1)OCO2)Nc1nncs1	AHR act 69.2
Cc1ccc(-c2csc(NC(=O)C3CSC4(C)CCC(=O)N34)n2)cc1 (centres undefined)	none (no result: M18AAP inhibitor)
Cc1ccc(NC(=O)COC(=O)C(CC(C)C)N2C(=O)C3CC=CCC3C2=O)c(C)c1 (centres undefined)	CTSL1 counter 17
CC(C)N(CCO)Cc1nc(C(c2ccccc2)c2ccccc2)no1	none
Cc1nc2cc3c(cc2c(C)c1C(=O)OC(C)C)OCO3	AHR act 63.6
O=C1C(=O)c2c(C(=O)c3ccccc3)coc2-c2ccccc21	AHR act 52
CCOC(=O)c1[nH]c2ccccc2c1NC(=S)Nc1cccc(C)c1	AHR act 72
C=CCC[C@H](Cc1ccc(F)cc1)C(=O)OC[C@@H](Cc1c[nH]c2ccccc12)NC(=O)[C@H](CC=C)CC(=O)N(CCO)Cc1ccccc1	none (no result: CTSL1 counter, M18AAP inhibitor)
Nn1c(SCC(=O)NCCC2=CCCCC2)nnc1C1CCCCC1	none
COc1ccc(S(=O)(=O)N2CCCCC2)cc1NC(=O)CCc1nc2ccccc2c(=O)[nH]1	CTSL1 counter 28.4 (no result: M18AAP inhibitor)
N/C(=N\OC(=O)c1ccc(Cl)cc1)c1ccccn1	none
O=C1Cc2ccccc2C(=O)N1CCc1ccccc1	AHR act 73, CTSL1 counter 67
Cc1cc(/C=C(\C#N)C(=O)NC2CC2)c(C)[nH]1	AHR act 57.5
Cc1ccc(NC(=S)NNC(=S)NC2CCCCC2)cc1	AHR act 50.3
Cc1cccc(/C=N/NC(=O)Cc2ccc(Cl)cc2)c1O	AHR act 52.0
N/C(=N\OS(=O)(=O)c1ccc(Br)cc1)c1ccncc1	CTSL1 counter 29
CCOc1ccc(N2CSC3=C(C#N)C(c4ccco4)CC(=O)N3C2)cc1 (centres undefined)	M18AAP inhibitor 33
O=C(NC(=S)Nc1ccccc1N1CCN(C(=O)c2ccccc2)CC1)c1ccccc1F	none
Cc1cc(C)c(C#N)c(Sc2ccccc2N)n1	AHR act 49
CCCCOc1nc(N2CCOCC2)nc(C)c1[N+](=O)[O-]	CTSL1 counter 18
CCn1c(SCC(=O)NC2CCCCC2)nnc1-c1cccs1	none
CCc1nnc(NC(=O)CSc2ccc(-c3nc4ccc(C)cc4[nH]3)cn2)s1	AHR act 66.1
COc1ccc(CCNC(=O)CN2C(=O)NC(Cc3c[nH]c4ccccc34)C2=O)cc1 (centres undefined)	none
CCCn1c(N)c(N(CCOC)C(=O)CSCC(=O)Nc2ccc(OC)cc2)c(=O)[nH]c1=O	none (no result: M18AAP inhibitor)
Nc1[nH]nc2nc(N3CCCC3)nc(-c3ccccc3)c12	none
CN(C)/C=N/c1nc(-c2ccc3ccccc3c2)cs1	none
Cc1cc(C)[n+]2[nH]c(N)c(N=Nc3ccccc3)c2n1	AHR act 69.9
Nn1c(SCc2ccc(F)cc2)nnc1-c1cccnc1	none
O=C1CCC2c3[nH]c4ccccc4c3CCN12 (centres undefined)	none (no result: HDAC3 inhib, AHR act, CTSL1 counter, M18AAP inhibitor)
COc1ccc(C(C[N+](=O)[O-])C2(c3ccc(OC)c(OC)c3)C(=O)c3ccccc3C2=O)cc1 (centres undefined)	M18AAP inhibitor 34.6
COC(=O)c1c(NC(=O)c2ccoc2C)sc2c1CCC2	none
O=C(/C=C/c1ccc2c(c1)OCO2)Nc1cccnc1	AHR act 56
C=CCn1c(N)cc(=O)nc1SCC(=O)Nc1ccc(C(=O)OCC)cc1	none
Fc1ccccc1Nc1nc(NCc2ccco2)nc(N2CCOCC2)n1	AHR act 54
CC(C)c1ccccc1NC(=O)CCc1nc2ccccc2s1	M18AAP inhibitor 30
O=C(O)c1cc(-c2ccc(/C=N/NC(=S)Nc3ccccc3)o2)ccc1Cl	none
Cc1cc(C)c(-c2cc(NC(=O)COC(=O)c3ccc(NC(=O)CC#N)cc3)n(-c3ccccc3)n2)cc1C	none (no result: M18AAP inhibitor)
CCOc1cc(C2C3=C(CC(C)(C)CC3=O)N(CCOC)C3=C2C(=O)CC(C)(C)C3)ccc1OC	none
CC(Oc1ccccc1)C(=O)Nc1nnc(S(=O)(=O)Nc2ccccc2)s1 (centres undefined)	none
COc1cccc(NC(=O)c2nc(SC)ncc2Cl)c1	none
COc1ccc(OCC(=O)Nn2c(-c3ccc(OC)cc3)nc3ccccc3c2=O)cc1	none
CC1(C(=O)Nc2cnc3ccccc3c2)CCN1C(=O)c1ccccc1CCc1ccccc1 (centres undefined)	none (no result: HDAC3 inhib, AHR act, CTSL1 counter, M18AAP inhibitor)
Cc1occc1-c1nc(-c2ccccn2)no1	none
